# Experimental data as given in ChEMBL document CHEMBL1144864, “Exploration of the bicyclo[3.3.1]nonane system as a template for the development of new ligands for the estrogen receptor” (Bioorg Med Chem Lett, 2003).
# Legend:
# [1] = molecular target: T1, Estrogen receptor (Homo sapiens) (UniProt P03372); assay: Affinity for estrogen receptor alpha (ER-alpha) relative to estradiol
# T1 sequence (whole entry): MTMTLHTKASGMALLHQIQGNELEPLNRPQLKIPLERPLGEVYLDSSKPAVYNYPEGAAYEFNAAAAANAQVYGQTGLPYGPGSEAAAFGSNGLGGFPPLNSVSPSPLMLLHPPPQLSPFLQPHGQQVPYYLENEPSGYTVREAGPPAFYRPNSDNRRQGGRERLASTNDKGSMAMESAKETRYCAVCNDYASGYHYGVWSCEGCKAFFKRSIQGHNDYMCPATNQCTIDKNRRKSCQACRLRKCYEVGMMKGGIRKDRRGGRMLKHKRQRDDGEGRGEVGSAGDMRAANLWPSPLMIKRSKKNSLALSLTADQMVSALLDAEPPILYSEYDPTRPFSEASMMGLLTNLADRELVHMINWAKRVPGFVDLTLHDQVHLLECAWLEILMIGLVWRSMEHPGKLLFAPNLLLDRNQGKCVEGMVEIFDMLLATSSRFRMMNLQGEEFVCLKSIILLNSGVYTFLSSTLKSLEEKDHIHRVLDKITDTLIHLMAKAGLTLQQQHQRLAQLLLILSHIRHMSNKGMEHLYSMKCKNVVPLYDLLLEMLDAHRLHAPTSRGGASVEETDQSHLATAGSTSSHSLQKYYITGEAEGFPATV
# In short: (§1)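 Competitive radiometric binding assay against ER alpha or ER beta. Values are reported as relative binding affinity (RBA), expressed as a percentage of the affinity of estradiol.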
# [2] = molecular target: Estrogen receptor beta (Homo sapiens) (UniProt Q92731); assay: Affinity for estrogen receptor beta (ER-beta) relative to estradiol; in short: as §1
# [3] = molecular target: Estrogen receptor (Homo sapiens) (UniProt Q92731+P03372); assay: Relative affinity for alpha and beta estrogen receptors; assay type: protein assay
# [4] = molecular target: Estrogen receptor beta (Homo sapiens) (UniProt Q92731); assay: Binding affinity for Estrogen receptor beta relative to estradiol; in short: as §1
# [5] = molecular target: T1, Estrogen receptor (Homo sapiens); assay: Binding affinity for Estrogen receptor alpha relative to estradiol; in short: as §1
# Estrogen receptor beta (Homo sapiens), sequence (Q92731 whole entry): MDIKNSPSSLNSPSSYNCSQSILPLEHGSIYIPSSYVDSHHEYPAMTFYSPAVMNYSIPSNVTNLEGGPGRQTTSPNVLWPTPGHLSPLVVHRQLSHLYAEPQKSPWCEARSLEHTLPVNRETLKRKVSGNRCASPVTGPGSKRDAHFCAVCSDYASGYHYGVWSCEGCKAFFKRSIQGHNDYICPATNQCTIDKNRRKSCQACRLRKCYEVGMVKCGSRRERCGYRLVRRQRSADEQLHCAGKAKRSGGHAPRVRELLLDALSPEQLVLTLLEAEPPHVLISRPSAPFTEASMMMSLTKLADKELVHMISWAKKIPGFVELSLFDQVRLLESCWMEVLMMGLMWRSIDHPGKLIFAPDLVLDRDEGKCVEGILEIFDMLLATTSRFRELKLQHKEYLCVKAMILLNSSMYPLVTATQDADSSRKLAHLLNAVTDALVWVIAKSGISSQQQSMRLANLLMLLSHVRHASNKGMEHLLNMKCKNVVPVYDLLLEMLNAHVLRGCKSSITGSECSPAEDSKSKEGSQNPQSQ
# Estrogen receptor (Homo sapiens) (UniProt Q92731+P03372), sequence (Q92731 whole entry, looked up, one chain of several): as the sequence (Q92731 whole entry) above
smiles,measurement,setting,value
O=C1c2ccc(O)cc2C2CC1c1cc(O)ccc1C2=O,relative binding affinity (RBA),[1],0.005
same,relative binding affinity (RBA),[2],0.022
same,Ratio,[3],4.4
Oc1ccc(C2CCC3CC2CCC3c2ccc(O)cc2)cc1 (stereo not drawn),relative binding affinity (RBA),[1],0.44
same,relative binding affinity (RBA),[2],2.9
same,Ratio,[3],6.6
CC(=C1C2CCCC1CCC2)c1ccc(O)cc1,relative binding affinity (RBA),[1],1.71
same,relative binding affinity (RBA),[2],4.58
same,Ratio,[3],2.7
Oc1ccc(C(=C2C3CCCC2CCC3)c2ccc(O)cc2)cc1,relative binding affinity (RBA),[1],513
same,relative binding affinity (RBA),[2],301
same,Ratio,[3],0.59
Oc1ccc(C2(c3ccc(O)cc3)C3CCCC2CCC3)cc1,relative binding affinity (RBA),[1],0.31
same,relative binding affinity (RBA),[2],0.25
same,Ratio,[3],0.8
C[C@@H]1c2cc(O)ccc2C2CC1c1ccc(O)cc1[C@H]2C,relative binding affinity (RBA),[1],0.004
same,relative binding affinity (RBA),[2],0.011
same,Ratio,[3],2.7
Oc1ccc2c(c1)CC1CC2Cc2cc(O)ccc21,relative binding affinity (RBA),[1],0.22
same,relative binding affinity (RBA),[2],0.77
same,Ratio,[3],3.5
Oc1ccc2c(c1)CN1CN2Cc2cc(O)ccc21,relative binding affinity (RBA),[1],< 0.005
same,relative binding affinity (RBA),[2],< 0.005
O=C1c2cc(O)ccc2C2CC1c1ccc(O)cc1C2=O,relative binding affinity (RBA),[1],0.006
same,relative binding affinity (RBA),[2],0.021
same,Ratio,[3],3.5
Oc1ccc(C2C3CCCC2CCC3)cc1 (stereo not drawn),relative binding affinity (RBA),[1],0.13
same,relative binding affinity (RBA),[2],1.33
same,Ratio,[3],10
CC(=O)Oc1ccc(C(=C2CCCCC2)c2ccc(OC(C)=O)cc2)cc1,relative binding affinity (RBA),[4],334
same,relative binding affinity (RBA),[5],68
C[C@@H]1c2ccc(O)cc2C2CC1c1cc(O)ccc1[C@H]2C,relative binding affinity (RBA),[1],0.007
same,relative binding affinity (RBA),[2],0.025
same,Ratio,[3],3.6
CC1(c2ccc(O)cc2)C2CCCC1CCC2 (stereo not drawn),relative binding affinity (RBA),[1],0.32
same,relative binding affinity (RBA),[2],8.9
same,Ratio,[3],28
Oc1ccc(C2=CCC3CCCC2C3)cc1 (stereo not drawn),relative binding affinity (RBA),[1],0.39
same,relative binding affinity (RBA),[2],1.81
same,Ratio,[3],4.6
Oc1ccc2c(c1)C1Cc3ccc(O)cc3C(C2)C1,relative binding affinity (RBA),[1],0.033
same,relative binding affinity (RBA),[2],0.072
same,Ratio,[3],2
